Hits are enriched below; roughly 1.6% of the tested compounds scored in any of these assays.
Scp-1 inhibitor = blocks human Scp-1 phosphatase activity; Recombinant Scp1, phosphopeptide, malachite green phosphate absorbance; inhibition, % at 20 µM; 340,000 compounds, 0.88% hits;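 active = inhibition above about 50% at 20 µM, limit read from the data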;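 also: plate controls were DMSO wells with enzyme for no effect and wells lacking enzyme for full effect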
Target sequence (Q9GZU7 76-261 limits assumed): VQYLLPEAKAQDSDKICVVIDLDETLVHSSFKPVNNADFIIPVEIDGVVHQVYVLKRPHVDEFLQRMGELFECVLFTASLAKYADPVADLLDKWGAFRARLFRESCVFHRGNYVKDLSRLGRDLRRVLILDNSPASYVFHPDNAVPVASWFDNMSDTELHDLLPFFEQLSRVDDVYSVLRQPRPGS
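Test system: SCP-1 catalytic domain; Buffer or medium: Acidic Tris acetate buffer with magnesium and detergent; Also added: Phosphorylated 17-residue peptide substrate; Compound: single 20 µM dose, 1% DMSO; Schedule: enzyme reaction 45 min at room temperature, colour 5 min, stabilisation 30 min; Signal: Phosphate-binding colour reagent, absorbance read at 630 nm.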
DNMT1 inh = blocks human DNA methyltransferase DNMT1; P26358; DNMT1 molecular beacon, Hinp1I cleavage, fluorescence; inhibition (reported as % activation of signal), % at 10 µM; 360,000 compounds, 0.83% hits; in the data active = inhibition above about 50%
STEP inh = STEP (human) phosphatase inhibition; P54829; recombinant STEP, OMFP fluorogenic substrate, fluorescence; inhibition, % at 20 µM; 360,000 compounds, 0.25% hits; AID 588621;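 active = inhibition at 20 µM, scaled per plate between control wells, above about 37%, limit read from the data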;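 also: 0% = DMSO with enzyme and substrate and 100% = substrate only without enzyme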
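medium = Bis-Tris buffer pH 6.0, 2.5 mM DTT, 0.005% Tween 20 | test system = STEP (striatal-enriched tyrosine phosphatase) enzyme, cell-free | measure = normalized % inhibition | compound dosing = 20 µM, 1% DMSO | also added = 25 µM OMFP | schedule = reaction 20 min, ambient temperature | measured by = fluorescence read at 480 nm ex / 540 nm em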
LMPTP inh = blocks human LMPTP phosphatase | AID 651560 | recombinant LMPTP-A, OMFP fluorogenic substrate, fluorescence intensity | 360,000 compounds, 0.22% hits | P24666 | inhibition, % at 20 µM;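 active = compounds that cut the enzyme signal by at least half of the control window in the single-dose screen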;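 also: plate controls were DMSO wells with enzyme plus substrate for no effect and substrate without enzyme for full effect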
Target sequence (P24666 whole entry, looked up): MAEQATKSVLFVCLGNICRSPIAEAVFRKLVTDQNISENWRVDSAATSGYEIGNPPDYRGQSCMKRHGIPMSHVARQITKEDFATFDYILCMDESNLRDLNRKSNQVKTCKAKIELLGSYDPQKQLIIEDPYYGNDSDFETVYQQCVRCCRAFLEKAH
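Test system – LMPTP-A enzyme · Amount – LMPTP-A at 0.625 nM final in the reaction · Buffer or medium – Bis-Tris pH 6.0, DTT, detergent · Reagent – OMFP 400 µM · Doses – single 20 µM dose · Schedule – reaction 50 min, room temperature, dark · Detection – fluorescence intensity of OMFP turnover product · Evaluation – percent inhibition versus substrate-only and uninhibited controls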
F508del corr = CFTR F508del correction in bronchial cells. CFBE cells, YFP halide quenching; stimulated with forskolin plus potentiator P3; % fluorescence drop versus neutral controls. activity (quench increase), % at 7.58 µM. 350,000 compounds, 0.36% hits. AID 720511;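 active = mean added fluorescence quench of at least 8% versus neutral control, with both replicates also reaching 8%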;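 also: cells transiently co-express mutant CFTR-F508del with the halide-sensitive YFP; corrector assay measuring rescue of mutant channel to the surface after 24 h compound exposure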
SUMO1-SIM PPI = alters human SUMO1 binding to SIM partners | SUMO1 binding to a labelled peptide, TR-FRET, 1 h | inhibition, % at 20 µM | 360,000 compounds, 0.33% hits | AID 602429; in the data active = inhibition above about 37%
Target sequence (P63165 whole entry, looked up): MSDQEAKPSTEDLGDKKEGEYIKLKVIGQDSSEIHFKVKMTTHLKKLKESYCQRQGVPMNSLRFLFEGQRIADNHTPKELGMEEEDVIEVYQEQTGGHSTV
Beacon interf DR = beacon fluorescence artifact, dose response counter-screen | 200 tested, under 10 active | IC50, µM | shares compounds with DNMT1 inh | molecular beacon fluorescence, spectral interference counter-screen; call rule not given here
DNMT1 confirm = DNMT1 inhibition confirmation, single concentration; shares compounds with DNMT1 inh; DNMT1 molecular beacon HinP1I cleavage, fluorescence; inhibition, % at 10 µM; 2,300 compounds, 8% hits; AID 602385;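 active = average inhibition of at least 30% in the single-concentration confirmation test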
Beacon interf = counter-screen for DNMT1 inhibitors: spectral interference; shares compounds with DNMT1 inh; DNMT1 molecular beacon spectral interference counterscreen, fluorescence 485/520; activation (fluorescence interference), % at 10 µM; 2,300 compounds, 1% hits;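 active = activation of at least 30% at 10 µM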;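 also: DNMT1 catalytic domain with a HinP1I cleavage step and a FAM/dabcyl DNA beacon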
An asterisk follows results filed as active; . = no result given.

SMILES	Scp-1 inhibitor	DNMT1 inh	STEP inh	LMPTP inh	F508del corr	SUMO1-SIM PPI	DNMT1 confirm	Beacon interf	others
COc1ccc2[nH]cc(CCNC(=O)Cc3c(F)cccc3Cl)c2c1	-8	72*	2	1	-1	4	3	8
COc1ccccc1C(=O)NCCC(=O)NCCOc1ccccc1	-13	2	1	-1	-1	3	.	.
C[C@@H]1CN([C@H](C)CO)C(=O)c2cc(NC(=O)c3ccncc3)ccc2O[C@@H](C)CCCCO[C@H]1CN(C)Cc1ccncc1	.	.	.	.	0	.	.	.
C[C@@H]1CN([C@@H](C)CO)S(=O)(=O)c2ccc(C3=CCCC3)cc2O[C@@H]1CN(C)C(=O)CN(C)C	.	.	.	.	2	.	.	.
N#Cc1nc(-c2cccs2)oc1NCC1CCCO1 (stereo not drawn)	-2	67*	-1	-1	2	1	3	3
CCOC(=O)C1C(C(=O)OC)=C(c2ccc(OC)cc2)c2ccccc2N1S(=O)(=O)C(F)(F)F (stereo not drawn)	-1	3	0	1	0	-20	.	.
Cc1c(C)c2c(OCC(=O)Nc3cccnc3)cc3c(c2oc1=O)CCC(C)(C)O3	-1	55*	5	1	-2	14	1	2
CCOC(=O)C(=N/O)/C(C)=N/NC(C)=O	-4	0	-2	1	-2	-4	.	.
C[C@H](CO)N1C[C@H](C)[C@H](CN(C)C(=O)Nc2ccc(F)cc2)Oc2ccc(NC(=O)CCN3CCOCC3)cc2C1=O	.	.	.	.	-3	.	.	.
Cn1nnnc1Sc1ncnc2scc(-c3ccc(C(F)(F)F)cc3)c12	-8	11	1	0	-3	1	.	.
CC(C)C1Nc2ccc(C(=O)O)cc2C2C=CCC21 (stereo not drawn)	15	12	0	0	-1	16	.	.
CNC[C@H]1Oc2ncc(/C=C/c3ccccc3)cc2C(=O)N([C@@H](C)CO)C[C@H]1C	.	.	.	.	3	.	.	.
C[C@H]1CN([C@@H](C)CO)C(=O)c2cc(NS(=O)(=O)c3ccc(F)cc3)ccc2O[C@@H]1CN(C)C	.	.	.	.	-2	.	.	.
O=C1N/C(=N/S(=O)(=O)c2ccccc2)S/C1=C/c1cccnc1	-1	4	-1	-1	-1	-2	.	.
NC1=NC(=O)/C(=C\c2ccco2)S1	63*	74*	5	3	3	28	8	-1
NC(=O)c1sc2nc(-c3ccco3)ccc2c1N	4	98*	10	13	.	37	5	5
Cc1ccc(NC(=O)COC(=O)c2cc(C)nc3ccccc23)c([N+](=O)[O-])c1	-1	64*	0	-1	0	-2	0	2
COC(=O)\C(C(C)=O)=C(/C=C/C=C/C=C/N(C)C)N(C)C	74*	109*	10	1	.	-2	37*	19	Beacon interf DR=>99
C[C@H](CO)N1C[C@H](C)[C@H](CN(C)C(=O)Nc2ccc(F)cc2)Oc2ncc(C#CC(C)(C)O)cc2C1=O	.	.	.	.	-3	.	.	.
CCOC(=O)c1cn(-c2nc(-c3ccc(Cl)c(Cl)c3)cs2)c2c(F)c(N3CCOCC3)c(F)cc2c1=O	22	58*	6	6	.	0	0	-3
COc1cc(OC)c2c(-c3cccc(-c4ccc(C(F)(F)F)cc4)c3)cc(=O)oc2c1	41	4	2	2	2	39	.	.
COc1ccc(CN(C)C[C@@H]2OCCCC[C@@H](C)Oc3ccc(NS(=O)(=O)c4ccc(OC)cc4)cc3C(=O)N([C@H](C)CO)C[C@H]2C)cc1	.	.	.	.	1	.	.	.
CCOc1ccc(-c2nnc3sc(COc4ccc(Cl)cc4)nn23)cc1	-3	58*	1	11	.	-2	11	2
Cn1nnnc1Sc1ncnc2scc(-c3ccc(-c4ccccc4)cc3)c12	-14	17	1	1	-6	-58	.	.
N#Cc1cnn(Cc2ccccc2)c1N	-9	72*	-2	-5	.	3	2	3
SMILES	Scp-1 inhibitor	DNMT1 inh	STEP inh	LMPTP inh	F508del corr	SUMO1-SIM PPI	DNMT1 confirm	Beacon interf	others
COc1cc2c(cc1NC(=O)CSc1nnnn1-c1ccccc1)oc1ccccc12	-4	52*	-2	-1	.	-1	1	-3
CCCCNc1ccc(C(CC(N)=O)NC(=O)Cc2cccc3ccccc23)cc1[N+](=O)[O-] (stereo not drawn)	-6	51*	1	2	-2	-4	6	12
COc1ccc(S(=O)(=O)Nc2ccc3c(c2)C(=O)N([C@H](C)CO)C[C@H](C)[C@@H](CN(C)C)OCCCC[C@@H](C)O3)cc1	.	.	.	.	1	.	.	.
CCOC(=O)C1=C(C)N(C[C@@H]2CC[C@@H](Cc3ccc(-c4ccccc4)cc3)O2)C(=O)NC1c1ccc(SCc2ccco2)c([N+](=O)[O-])c1 (stereo partly drawn)	35	94*	1	6	4	6	6	-4
COc1cccc2c1OCC(C(=O)O)C2 (stereo not drawn)	-1	53*	-1	-1	-1	-2	3	3
CCCCCCCCc1nnc(NC(=O)c2ccco2)s1	22	113*	3	4	-2	0	59*	4	Beacon interf DR=>99
COc1cc2c(cc1NC(=O)CSc1cccc[n+]1[O-])oc1ccccc12	-7	72*	0	-1	.	0	2	0
COC(=O)c1cc2occc2n1Cc1nc(-c2ccc(Cl)cc2)oc1C	-10	1	0	1	6	1	.	.
Cc1nc(C)c(C(=O)Nc2ncc([N+](=O)[O-])s2)o1	12	69*	0	3	0	-7	8	-2
NS(=O)(=O)c1cccc(NC(=O)c2cccc(N3C(=O)c4ccccc4C3=O)c2)c1	-8	-3	-2	2	-3	-17	.	.
CN(C)C(=O)c1cccc(-c2ccccc2[C@@H]2[C@@H](CO)N(C(=O)C3CCC3)[C@H]2C#N)c1	.	.	.	.	0	.	.	.
COCC(=O)N1CC(=O)N2[C@H](C1)[C@H](c1ccc(-c3cccnc3)cc1)[C@@H]2CO	.	.	.	.	0	.	.	.
Cc1cc(C)nc(SCC(=O)Nc2ccccc2[N+](=O)[O-])n1	-2	1	-4	0	.	-15	.	.
Cn1c2ccccc2c2c(=O)oc3ccccc3c21	1	52*	4	8	1	-2	29	-2	Beacon interf DR=>99
